Measured values as given in ChEMBL document CHEMBL3865827, “A novel class of ethacrynic acid derivatives as promising drug-like potent generation of anticancer agents with established mechanism of action” (Eur J Med Chem, 2016).
Activity calls are given as the source filed them. No cut-off for these calls is given here.

How the values were obtained:
[1] = Cell cycle arrest in human HL60 cells assessed as accumulation at G2/M phase at 2.5 uM after 48 hrs by propidium iodide-staining based FACS analysis (reference value: 2.2 %); format: functional; conditions: HL-60
Summary of the method: (§1)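 HL60 cells, 25,000 per well, exposed 24 and 48 h to 2.5 µM compounds; controls DMSO (1% final). Propidium iodide staining, flow cytometry; fractions in sub-G1, G0/G1, S and G2/M quantified.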

[2] = Cell cycle arrest in human HL60 cells assessed as accumulation at S phase at 2.5 uM after 48 hrs by propidium iodide-staining based FACS analysis (reference value: 52.6 %); format: functional; conditions: HL-60; summary of the method: as §1
[3] = Cell cycle arrest in human HL60 cells assessed as accumulation at G0/G1 phase at 2.5 uM after 24 hrs by propidium iodide-staining based FACS analysis (reference value: 43.5 %); format: functional; conditions: HL-60; summary of the method: as §1
[4] = Cell cycle arrest in human HL60 cells assessed as accumulation at sub G1 phase at 2.5 uM after 24 hrs by propidium iodide-staining based FACS analysis (reference value: 2.6 %); format: functional; conditions: HL-60; summary of the method: as §1
[5] = test system: HCT-116; assay: Induction of necrosis in human HCT116 cells assessed as increase in LDH release at 7 uM after 24 to 48 hrs by fluorescence assay; format: functional, cell-based
[6] = Cell cycle arrest in human HL60 cells assessed as accumulation at S phase at 2.5 uM after 24 hrs by propidium iodide-staining based FACS analysis (reference value: 48.9 %); format: functional; conditions: HL-60; summary of the method: as §1
[7] = test system: MRC5; assay: Induction of necrosis in human MRC5 SV2 cells assessed as increase in LDH release at 7 uM after 24 to 48 hrs by fluorescence assay; format: functional, cell-based
[8] = Cell cycle arrest in human HL60 cells assessed as accumulation at sub G1 phase at 2.5 uM after 48 hrs by propidium iodide-staining based FACS analysis (reference value: 1.4 %); format: functional; conditions: HL-60; summary of the method: as §1
[9] = Cell cycle arrest in human HL60 cells assessed as accumulation at G2/M phase at 2.5 uM after 24 hrs by propidium iodide-staining based FACS analysis (reference value: 5.1 %); format: functional; conditions: HL-60; summary of the method: as §1
[10] = Cell cycle arrest in human HL60 cells assessed as accumulation at G0/G1 phase at 2.5 uM after 48 hrs by propidium iodide-staining based FACS analysis (reference value: 43.8 %); format: functional; conditions: HL-60; summary of the method: as §1
[11] = Antiproliferative activity against Cyprinus carpio EPC after 24 to 72 hrs by MTS assay
[12] = Antiproliferative activity against human KB cells after 24 to 72 hrs by MTS assay; format: functional, cell-based
Summary of the method: (§2)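 Cells plated, then dosed 24 h later with compounds in DMSO (1% final; controls DMSO alone), exposed 24 or 72 h. Proliferation inhibition measured as previously reported (MTS/NADH reagent). IC50 from duplicate experiments over 0.5 nM–100 µM. KB grown in D-MEM with 10% fetal calf serum, penicillin, streptomycin, fungizone, 5% CO2; other lines in complete RPMI. EPC are quiescent Cyprinus carpio endothelial progenitor cells.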

[13] = Antiproliferative activity against human HL60 cells after 24 to 72 hrs by MTS assay; format: functional, cell-based; conditions: HL-60; summary of the method: as §2
[14] = test system: HL-60; assay: Selectivity index, ratio of IC50 for Cyprinus carpio EPC to IC50 for human HL60 cells
[15] = test system: KB; assay: Selectivity index, ratio of IC50 for Cyprinus carpio EPC to IC50 for human KB cells
[16] = Cytotoxicity against human HL60 cells assessed as reduction in cell viability after 24 hrs by MTS assay; format: functional, cell-based; conditions: HL-60, 24 h
[17] = test system: HL-60; assay: Antiproliferative activity against human HL60 cells at 7 uM after 24 hrs by viacount-reagent based FACS analysis
[18] = test system: HL60 (Homo sapiens); assay: Effect on 24 hrs pretreated human HL60 cells assessed as reduction in endogenous GSH content at 7 uM measured for 60 mins by fluorescence assay; conditions: HL-60
[19] = test system: KB; assay: Induction of necrosis in human KB cells assessed as increase in LDH release at 7 uM after 24 to 48 hrs by fluorescence assay; format: functional, cell-based
[20] = Antiproliferative activity against human PC3 cells after 24 to 72 hrs by MTS assay; format: functional, cell-based; conditions: PC-3
[21] = Antiproliferative activity against human HCT116 cells after 24 to 72 hrs by MTS assay; format: functional, cell-based; conditions: HCT-116
[22] = Antiproliferative activity against human SKOV3 cells after 24 to 72 hrs by MTS assay; format: functional, cell-based; conditions: SK-OV-3
[23] = Antiproliferative activity against human OVCAR8 cells after 24 to 72 hrs by MTS assay; format: functional, cell-based; conditions: OVCAR-8
[24] = Antiproliferative activity against human MCF7 cells after 24 to 72 hrs by MTS assay; format: functional, cell-based

| Compound | Activity [5] | Activity [7] | IC50 [11] | IC50 [12] | IC50 [13] | Ratio IC50 [14] | Ratio IC50 [15] | further results |
| --- | --- | --- | --- | --- | --- | --- | --- | --- |
| C=C(CC)C(O)c1ccc(OCC(=O)NCCc2ccc(O)cc2)c(Cl)c1Cl (configuration not stated) | Active | Active |  |  |  |  |  | Activity [1]: 0.6%; Activity [2]: 41.5%; Activity [3]: 42.3%; Activity [4]: 2%; Activity [6]: 50.5%; Activity [8]: 6.1%; Activity [9]: 5.2%; Activity [10]: 51.9% |
| C=C(CC)C(=O)c1ccc(OCC(=O)N2CCN(c3ccc(OP4(=O)OCCC(c5cccc(Cl)c5)O4)cc3)CC2)c(Cl)c1Cl (configuration not stated) |  |  | 7.8 µM | 0.4 µM | 0.9 µM | 8.7 | 21 |  |
| C=C(CC)C(=O)c1ccc(OCC(=O)NCCc2ccc(O)c(OC)c2)c(Cl)c1Cl | Active | Active | 4.5 µM | 0.8 µM | 1.6 µM | 2.8 | 5.6 | IC50 [16]: 2.6 µM; Activity [17]: Active; GSH reduction activity [18]: Active; Activity [19]: Active |
| C=C(CC)C(=O)c1ccc(OCC(=O)NCCc2ccc(OP(=O)(OCC)OCC)cc2)c(Cl)c1Cl |  |  | 3.2 µM | 0.8 µM | 1.1 µM | 2.9 | 4 |  |
| C=C(CC)C(=O)c1ccc(OCC(=O)NCCc2ccc(OP(=O)(OC)OC)cc2)c(Cl)c1Cl |  |  | 0.7 µM | 0.4 µM | 1.2 µM | 0.58 | 1.75 | IC50 [20]: 0.8 µM; IC50 [21]: 1.5 µM; IC50 [22]: 2.8 µM; IC50 [23]: 1.5 µM; IC50 [24]: 0.9 µM |
| C=C(CC)C(=O)c1ccc(OCC(=O)NCCc2ccc(OP(=O)(OCC)OCC)c(OC)c2)c(Cl)c1Cl |  |  | 2.3 µM | 0.7 µM | 0.8 µM | 2.8 | 3.2 |  |
| C=C(CC)C(=O)c1ccc(OCC(=O)NCCc2ccc(OP3(=O)OCCC(c4cccc(Cl)c4)O3)cc2)c(Cl)c1Cl (configuration not stated) |  |  | 2.2 µM | 0.7 µM | 0.9 µM | 2.4 | 3.1 |  |
| C=C(CC)C(=O)c1ccc(OCC(=O)N2CCN(c3ccc(OP(=O)(OC)OC)cc3)CC2)c(Cl)c1Cl |  |  | 2.9 µM | 0.17 µM | 0.8 µM | 3.6 | 17 | IC50 [20]: 1.1 µM; IC50 [21]: 0.8 µM; IC50 [22]: 2.2 µM; IC50 [23]: 1.4 µM; IC50 [24]: 0.5 µM |
| CCC(C)C(=O)c1ccc(OCC(=O)N2CCN(c3ccc(OC)cc3)CC2)c(Cl)c1Cl (configuration not stated) | Active | Active |  |  |  |  |  |  |
| C=C(CC)C(=O)c1ccc(OCC(=O)N2CCN(c3ccc(OC)cc3)CC2)c(Cl)c1Cl | Active | Active | 3.6 µM | 0.4 µM | 0.8 µM | 4.5 | 9 |  |
| CCC(C)C(=O)c1ccc(OCC(=O)NCCc2ccc(O)cc2)c(Cl)c1Cl (configuration not stated) | Active | Active |  |  |  |  |  | Activity [1]: 2.2%; Activity [2]: 41.9%; Activity [3]: 42.1%; Activity [4]: 3.3%; Activity [6]: 46.7%; Activity [8]: 4.2%; Activity [9]: 7.9%; Activity [10]: 51.7% |
| CCC(C)C(=O)c1ccc(OCC(=O)N2CCN(c3ccc(O)cc3)CC2)c(Cl)c1Cl (configuration not stated) | Active | Active |  |  |  |  |  |  |
| C=C(CC)C(=O)c1ccc(OCC(=O)N2CCN(c3ccc(OP(=O)(OCC)OCC)cc3)CC2)c(Cl)c1Cl |  |  | 2.8 µM | 0.3 µM | 0.5 µM | 5.6 | 9.3 |  |
| C=C(CC)C(=O)c1ccc(OCC(=O)NCCc2ccc(OP3(=O)OCCCO3)cc2)c(Cl)c1Cl |  |  | 3.4 µM | 0.5 µM | 1.2 µM | 2.8 | 6.8 |  |
